Data set [1] has as its target T1, Prostaglandin G/H synthase 2 (Homo sapiens) (UniProt P35354).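 Also: recombinant human COX2 made in Sf9 insect cells, read-out is reactive oxygen species formed on arachidonic acid stimulation, measured after 30 min.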
T1 sequence (whole entry): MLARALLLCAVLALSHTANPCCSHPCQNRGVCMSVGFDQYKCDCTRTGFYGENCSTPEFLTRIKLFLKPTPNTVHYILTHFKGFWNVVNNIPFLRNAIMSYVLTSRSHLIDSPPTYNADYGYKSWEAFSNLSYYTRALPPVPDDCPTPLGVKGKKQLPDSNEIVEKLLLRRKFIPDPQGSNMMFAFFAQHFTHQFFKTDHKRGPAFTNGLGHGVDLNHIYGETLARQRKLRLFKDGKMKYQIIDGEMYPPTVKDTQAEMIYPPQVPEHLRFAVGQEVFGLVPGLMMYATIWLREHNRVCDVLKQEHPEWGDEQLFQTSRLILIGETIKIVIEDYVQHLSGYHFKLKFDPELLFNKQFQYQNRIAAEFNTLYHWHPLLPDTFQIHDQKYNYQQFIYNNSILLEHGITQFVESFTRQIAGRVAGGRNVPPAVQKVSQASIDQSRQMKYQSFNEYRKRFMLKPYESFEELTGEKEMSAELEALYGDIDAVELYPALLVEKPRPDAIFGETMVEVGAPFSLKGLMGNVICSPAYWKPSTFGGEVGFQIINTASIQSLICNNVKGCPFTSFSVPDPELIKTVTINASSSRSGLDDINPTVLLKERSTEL
Conditions: Spodoptera frugiperda; Sf9; at 10 µM.

Data set [2] in a line: Toxicity against new Zealand rabbit blood assessed as hemolysis after 60 mins. It is filed as tissue-based, Oryctolagus cuniculus. Conditions: read-out: HD50. The method, boiled down:
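Erythrocytes washed three times in PBS (pH 7.4) and diluted to a 10% suspension. Compounds were dissolved in DMSO, then diluted with PBS to 2.5–250 µg/mL. Suspension was added, and samples were stirred and incubated 60 min at 37 °C with periodic stirring. After centrifugation at 3000 rpm for 5 min, supernatant A540 was read. Haemolysis % was calculated relative to distilled water (100%).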

The source of these data is ChEMBL document CHEMBL1138252, “Synthesis, in vitro inhibitory activity towards COX-2 and haemolytic activity of derivatives of esculentoside A” (Bioorg Med Chem Lett, 2007).

On to `COC(=O)[C@@]1(C)CC[C@]2(C(=O)NCc3ccc(Cl)cc3)CC[C@]3(C)C(=CC[C@@H]4[C@@]5(C)C[C@H](O)[C@H](O[C@@H]6OC[C@@H](O[C@@H]7O[C@H](CO)[C@@H](O)[C@H](O)[C@H]7O)[C@H](O)[C@H]6O)[C@@](C)(CO)[C@@H]5CC[C@]43C)[C@@H]2C1`, for which the inhibition in data set [1] was 126%. Further, the HC50 at 1 h in data set [2] is below 2.6 µM. For the compound `COC(=O)[C@@]1(C)CC[C@]2(C(=O)NCc3ccc(OC)c(OC)c3)CC[C@]3(C)C(=CC[C@@H]4[C@@]5(C)C[C@H](O)[C@H](O[C@@H]6OC[C@@H](O[C@@H]7O[C@H](CO)[C@@H](O)[C@H](O)[C@H]7O)[C@H](O)[C@H]6O)[C@@](C)(CO)[C@@H]5CC[C@]43C)[C@@H]2C1`, the inhibition in data set [1] is 19.4%. The HC50 at 1 h in data set [2] is 215 µM. For `COC(=O)[C@@]1(C)CC[C@]2(C(=O)O)CC[C@]3(C)C(=CC[C@@H]4[C@@]5(C)C[C@H](O)[C@H](O[C@@H]6OC[C@@H](O[C@@H]7O[C@H](CO)[C@@H](O)[C@H](O)[C@H]7O)[C@H](O)[C@H]6O)[C@@](C)(CO)[C@@H]5CC[C@]43C)[C@@H]2C1`, in that order: 21.7% and 186 µM. Turning to `COC(=O)[C@@H](Cc1ccccc1)NC(=O)[C@]12CC[C@](C)(C(=O)OC)C[C@H]1C1=CC[C@@H]3[C@@]4(C)C[C@H](O)[C@H](O[C@@H]5OC[C@@H](O[C@@H]6O[C@H](CO)[C@@H](O)[C@H](O)[C@H]6O)[C@H](O)[C@H]5O)[C@@](C)(CO)[C@@H]4CC[C@@]3(C)[C@]1(C)CC2`, the HC50 at 1 h in data set [2] worked out at 204 µM. In the case of `COC(=O)[C@@]1(C)CC[C@]2(C(=O)N3CCNCC3)CC[C@]3(C)C(=CC[C@@H]4[C@@]5(C)C[C@H](O)[C@H](O[C@@H]6OC[C@@H](O[C@@H]7O[C@H](CO)[C@@H](O)[C@H](O)[C@H]7O)[C@H](O)[C@H]6O)[C@@](C)(CO)[C@@H]5CC[C@]43C)[C@@H]2C1`, in data set [1], the inhibition was 4.6%.

Take `COC(=O)[C@@]1(C)CC[C@]2(C(=O)NCCCc3ccccc3)CC[C@]3(C)C(=CC[C@@H]4[C@@]5(C)C[C@H](O)[C@H](O[C@@H]6OC[C@@H](O[C@@H]7O[C@H](CO)[C@@H](O)[C@H](O)[C@H]7O)[C@H](O)[C@H]6O)[C@@](C)(CO)[C@@H]5CC[C@]43C)[C@@H]2C1`: the HC50 at 1 h in data set [2] is below 2.6 µM. Take `CNC(=O)[C@]12CC[C@](C)(C(=O)OC)C[C@H]1C1=CC[C@@H]3[C@@]4(C)C[C@H](O)[C@H](O[C@@H]5OC[C@@H](O[C@@H]6O[C@H](CO)[C@@H](O)[C@H](O)[C@H]6O)[C@H](O)[C@H]5O)[C@@](C)(CO)[C@@H]4CC[C@@]3(C)[C@]1(C)CC2`: the HC50 at 1 h in data set [2] was found to be 276 µM. Consider `CCCNC(=O)[C@]12CC[C@](C)(C(=O)OC)C[C@H]1C1=CC[C@@H]3[C@@]4(C)C[C@H](O)[C@H](O[C@@H]5OC[C@@H](O[C@@H]6O[C@H](CO)[C@@H](O)[C@H](O)[C@H]6O)[C@H](O)[C@H]5O)[C@@](C)(CO)[C@@H]4CC[C@@]3(C)[C@]1(C)CC2`, for which the HC50 at 1 h in data set [2] stood at 191 µM. In the case of `COC(=O)[C@@]1(C)CC[C@]2(C(=O)N(C(=O)NC3CCCCC3)C3CCCCC3)CC[C@]3(C)C(=CC[C@@H]4[C@@]5(C)C[C@H](O)[C@H](O[C@@H]6OC[C@@H](O[C@@H]7O[C@H](CO)[C@@H](O)[C@H](O)[C@H]7O)[C@H](O)[C@H]6O)[C@@](C)(CO)[C@@H]5CC[C@]43C)[C@@H]2C1`, the inhibition in data set [1] amounted to 75%. In addition, the HC50 at 1 h in data set [2] is below 2.4 µM. Regarding `COC(=O)[C@@H](Cc1c[nH]c2ccccc12)NC(=O)[C@]12CC[C@](C)(C(=O)OC)C[C@H]1C1=CC[C@@H]3[C@@]4(C)C[C@H](O)[C@H](O[C@@H]5OC[C@@H](O[C@@H]6O[C@H](CO)[C@@H](O)[C@H](O)[C@H]6O)[C@H](O)[C@H]5O)[C@@](C)(CO)[C@@H]4CC[C@@]3(C)[C@]1(C)CC2`, the inhibition in data set [1] is 47.7%. Besides, the HC50 at 1 h in data set [2] was above 243 µM. On the same counts, the results for `COC(=O)[C@@]1(C)CC[C@]2(C(=O)NCc3ccc(OC)cc3)CC[C@]3(C)C(=CC[C@@H]4[C@@]5(C)C[C@H](O)[C@H](O[C@@H]6OC[C@@H](O[C@@H]7O[C@H](CO)[C@@H](O)[C@H](O)[C@H]7O)[C@H](O)[C@H]6O)[C@@](C)(CO)[C@@H]5CC[C@]43C)[C@@H]2C1` are 56.8% and 12.7 µM. Regarding `COC(=O)[C@@]1(C)CC[C@]2(C(=O)NCCc3ccccc3)CC[C@]3(C)C(=CC[C@@H]4[C@@]5(C)C[C@H](O)[C@H](O[C@@H]6OC[C@@H](O[C@@H]7O[C@H](CO)[C@@H](O)[C@H](O)[C@H]7O)[C@H](O)[C@H]6O)[C@@](C)(CO)[C@@H]5CC[C@]43C)[C@@H]2C1`, the inhibition in data set [1] came to 94.7%. Besides, the HC50 at 1 h in data set [2] is 21.3 µM.

`COC(=O)[C@@]1(C)CC[C@]2(C(=O)NCCO)CC[C@]3(C)C(=CC[C@@H]4[C@@]5(C)C[C@H](O)[C@H](O[C@@H]6OC[C@@H](O[C@@H]7O[C@H](CO)[C@@H](O)[C@H](O)[C@H]7O)[C@H](O)[C@H]6O)[C@@](C)(CO)[C@@H]5CC[C@]43C)[C@@H]2C1`: the HC50 at 1 h in data set [2] was above 287 µM.

`COC(=O)[C@@]1(C)CC[C@]2(C(=O)On3nnc4ccccc43)CC[C@]3(C)C(=CC[C@@H]4[C@@]5(C)C[C@H](O)[C@H](O[C@@H]6OC[C@@H](O[C@@H]7O[C@H](CO)[C@@H](O)[C@H](O)[C@H]7O)[C@H](O)[C@H]6O)[C@@](C)(CO)[C@@H]5CC[C@]43C)[C@@H]2C1`: the HC50 at 1 h in data set [2] was determined as 55.2 µM. Regarding `CCCCNC(=O)[C@]12CC[C@](C)(C(=O)OC)C[C@H]1C1=CC[C@@H]3[C@@]4(C)C[C@H](O)[C@H](O[C@@H]5OC[C@@H](O[C@@H]6O[C@H](CO)[C@@H](O)[C@H](O)[C@H]6O)[C@H](O)[C@H]5O)[C@@](C)(CO)[C@@H]4CC[C@@]3(C)[C@]1(C)CC2`, the HC50 at 1 h in data set [2] came out at 15.8 µM. As to `COC(=O)[C@@]1(C)CC[C@]2(C(=O)NCc3ccc(F)cc3)CC[C@]3(C)C(=CC[C@@H]4[C@@]5(C)C[C@H](O)[C@H](O[C@@H]6OC[C@@H](O[C@@H]7O[C@H](CO)[C@@H](O)[C@H](O)[C@H]7O)[C@H](O)[C@H]6O)[C@@](C)(CO)[C@@H]5CC[C@]43C)[C@@H]2C1`, in data set [1], the inhibition was 58.1%. In data set [2], the HC50 at 1 h was found to be 94.5 µM. Consider `COC(=O)[C@@H](C)NC(=O)[C@]12CC[C@](C)(C(=O)OC)C[C@H]1C1=CC[C@@H]3[C@@]4(C)C[C@H](O)[C@H](O[C@@H]5OC[C@@H](O[C@@H]6O[C@H](CO)[C@@H](O)[C@H](O)[C@H]6O)[C@H](O)[C@H]5O)[C@@](C)(CO)[C@@H]4CC[C@@]3(C)[C@]1(C)CC2`, for which, in data set [2], the HC50 at 1 h is above 274 µM. On to `COC(=O)[C@@H](CCSC)NC(=O)[C@]12CC[C@](C)(C(=O)OC)C[C@H]1C1=CC[C@@H]3[C@@]4(C)C[C@H](O)[C@H](O[C@@H]5OC[C@@H](O[C@@H]6O[C@H](CO)[C@@H](O)[C@H](O)[C@H]6O)[C@H](O)[C@H]5O)[C@@](C)(CO)[C@@H]4CC[C@@]3(C)[C@]1(C)CC2`, for which, in data set [2], the HC50 at 1 h is 203 µM. `COC(=O)[C@@]1(C)CC[C@]2(C(=O)NCc3ccccc3)CC[C@]3(C)C(=CC[C@@H]4[C@@]5(C)C[C@H](O)[C@H](O[C@@H]6OC[C@@H](O[C@@H]7O[C@H](CO)[C@@H](O)[C@H](O)[C@H]7O)[C@H](O)[C@H]6O)[C@@](C)(CO)[C@@H]5CC[C@]43C)[C@@H]2C1`: the inhibition in data set [1] turned out to be 26.9%. Besides, the HC50 at 1 h in data set [2] was 136 µM.

Turning to `COC(=O)[C@@]1(C)CC[C@]2(C(=O)NCc3ccccc3Cl)CC[C@]3(C)C(=CC[C@@H]4[C@@]5(C)C[C@H](O)[C@H](O[C@@H]6OC[C@@H](O[C@@H]7O[C@H](CO)[C@@H](O)[C@H](O)[C@H]7O)[C@H](O)[C@H]6O)[C@@](C)(CO)[C@@H]5CC[C@]43C)[C@@H]2C1`, the inhibition in data set [1] is 82.9%. Further, the HC50 at 1 h in data set [2] is 42.8 µM.

In the case of `COC(=O)[C@H](NC(=O)[C@]12CC[C@](C)(C(=O)OC)C[C@H]1C1=CC[C@@H]3[C@@]4(C)C[C@H](O)[C@H](O[C@@H]5OC[C@@H](O[C@@H]6O[C@H](CO)[C@@H](O)[C@H](O)[C@H]6O)[C@H](O)[C@H]5O)[C@@](C)(CO)[C@@H]4CC[C@@]3(C)[C@]1(C)CC2)C(C)C`, the HC50 at 1 h in data set [2] is above 266 µM.
